Results published in PubChem BioAssay.
Activity calls are given as the source filed them.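 Rule for the calls: active = mean duplicate activation above the buffer control mean plus 5 SD of those controls; inactive = the rest.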

Target: Potassium voltage-gated channel subfamily E member 1 (Homo sapiens) + Potassium voltage-gated channel subfamily KQT member 1 (Homo sapiens) (UniProt P15382+P51787)
Test: KCNQ1-E1 channel activation – thallium flux, CHO-K1 KCNQ1/E1 cells, selectivity assay for KCNQ1 potentiator project, confirmation (AID 493186)
Conditions: FluxOR thallium flux, at 10 µM
In short: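 Material: CHO-K1 cells with KCNQ1/E1 / Timing: dye 90 min, compound 20 min, room temperature / Technique: kinetic thallium-sensitive FluxOR dye fluorescence / Read-out: percent activation scaled between buffer and R-L3 ratio signals / Replicates: tested in duplicate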

Sequence of Potassium voltage-gated channel subfamily E member 1 (Homo sapiens) + Potassium voltage-gated channel subfamily KQT member 1 (Homo sapiens) (P51787 whole entry, looked up): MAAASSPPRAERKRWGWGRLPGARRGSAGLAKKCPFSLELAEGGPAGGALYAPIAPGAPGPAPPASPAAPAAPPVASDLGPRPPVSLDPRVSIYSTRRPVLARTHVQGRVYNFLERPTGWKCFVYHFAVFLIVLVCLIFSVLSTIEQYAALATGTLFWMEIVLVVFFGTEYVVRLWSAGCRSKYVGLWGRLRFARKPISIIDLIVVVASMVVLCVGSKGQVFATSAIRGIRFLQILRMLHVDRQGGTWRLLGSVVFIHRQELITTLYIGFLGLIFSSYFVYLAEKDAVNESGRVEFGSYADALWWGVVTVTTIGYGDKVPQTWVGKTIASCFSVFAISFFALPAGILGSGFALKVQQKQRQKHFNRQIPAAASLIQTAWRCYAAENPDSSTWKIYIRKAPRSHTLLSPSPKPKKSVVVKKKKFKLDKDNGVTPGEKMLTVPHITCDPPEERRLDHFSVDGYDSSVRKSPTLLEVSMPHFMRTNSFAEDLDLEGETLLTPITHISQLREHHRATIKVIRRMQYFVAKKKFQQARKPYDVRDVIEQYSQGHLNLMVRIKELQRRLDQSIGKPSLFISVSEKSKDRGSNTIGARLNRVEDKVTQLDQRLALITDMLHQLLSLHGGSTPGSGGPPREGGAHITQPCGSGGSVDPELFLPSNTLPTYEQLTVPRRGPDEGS

Structure (SMILES) | outcome
CC1(C)C[C@H]2C=C(C=O)[C@]3(C=O)C[C@]3(C)[C@H]2C1 | inactive
O=c1c(C=NCCN2CCNCC2)c(O)n(C2CCCCC2)c(=O)n1C1CCCCC1 | inactive
COc1ccc(C2NCc3ccc4c(c3-n3cccc32)OCO4)cc1O (stereo unspecified) | inactive
COc1ccc(C(=O)OC2CC[C@@]3(C)C4CCC5[C@]6(O)CC(O)[C@@]7(O)C(CN8CC(C)CCC8[C@@]7(C)O)[C@]6(O)C[C@@]53O[C@]24O)cc1OC (stereo partly specified) | inactive
Cc1ccccc1CC(=O)N(CCN(C)C)CC1CCCN(Cc2ccccc2F)C1 (stereo unspecified) | inactive
C/C1=C\[C@@H](C)C/C=C/[C@H]2[C@@H]3O[C@]3(C)[C@@H](C)[C@H]3[C@H](Cc4c[nH]c5ccccc45)NC(=O)[C@]32C(=O)/C=C/C(=O)[C@@H]1O | inactive
O=[N+]([O-])c1cccc(C2N3CCCN23)c1 (stereo unspecified) | inactive
CC(=O)OC(C)(C)/C=C/C(=O)C(C)(O)C1[C@H](O)C[C@@]2(C)C3CC=C4C(CC[C@@H](O)C4(C)C)[C@]3(CO)C(=O)C[C@]12C (stereo partly specified) | inactive
COc1ccc2c(c1)/C(=C/c1cnc[nH]1)C(=O)N2 | inactive
CC1(C)CSC(=NCc2ccccc2)N1 | inactive
CC1=CC2/C=C(\C)CCC(O)C(O)/C=C/C(=O)C23C(=O)NC(CC(C)C)C3C1C (stereo unspecified) | inactive
C/C=C(\C)C(=O)N[C@@H](c1ccccc1)[C@@H](O)C(=O)O[C@H]1C[C@@]2(O)[C@@H](OC(=O)c3ccccc3)C3[C@](C)(C(=O)[C@H](OC(C)=O)C(=C1C)C2(C)C)[C@@H](O)C[C@H]1OC[C@@]31OC(C)=O (stereo partly specified) | inactive
O=[N+]([O-])c1ccc(N2CCOCC2)c2ccncc12 | inactive
Cn1cccc1/C=C1/C(=O)NC(=S)N(Cc2ccc(F)cc2)C1=O | inactive
Cc1ccc(/C=C2/C(=O)NC(=O)N(CCc3ccc(F)cc3)C2=O)o1 | inactive
CCOc1cc(CNCCc2c[nH]c3ccccc23)cc(Cl)c1OCC | inactive
